Measured values of several laboratories.
Each line is one published result; the experiments were not run side by side.
Target: Serine/threonine-protein kinase 4 (STK4, Homo sapiens, UniProt Q13043)
Sequence (Q13043 1-487, as in one of the studies): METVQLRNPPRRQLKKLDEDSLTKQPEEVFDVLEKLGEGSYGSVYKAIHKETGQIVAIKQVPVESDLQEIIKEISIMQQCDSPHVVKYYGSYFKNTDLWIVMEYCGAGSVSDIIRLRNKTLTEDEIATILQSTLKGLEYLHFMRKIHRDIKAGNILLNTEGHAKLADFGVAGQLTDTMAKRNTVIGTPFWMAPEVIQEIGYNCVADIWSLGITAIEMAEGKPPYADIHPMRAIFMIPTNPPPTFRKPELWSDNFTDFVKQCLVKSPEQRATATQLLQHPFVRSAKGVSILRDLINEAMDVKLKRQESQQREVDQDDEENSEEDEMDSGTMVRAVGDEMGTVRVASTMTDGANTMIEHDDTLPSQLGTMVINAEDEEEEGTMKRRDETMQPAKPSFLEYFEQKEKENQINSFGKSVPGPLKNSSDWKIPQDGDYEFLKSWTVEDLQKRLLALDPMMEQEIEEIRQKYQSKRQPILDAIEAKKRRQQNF

Cn1c2c(c3ccccc31)C(C#N)C(C)(C)NC2=O (stereo not drawn) has a ΔTm of 0.2 °C (thermal stability, DSF; 10 µM).
For CN(c1nccc(-c2cnn3ncccc23)n1)C1CC1, the remaining signal was 99% (cell-free assay; 1 µM).
Cc1cc(C)c(-n2ccn3nc(-c4cccnc4)cc23)cc1NC(=O)c1cc(C#N)cc(S(F)(F)(F)(F)F)c1 gave a remaining binding of 88.5% (cell-free assay, competition with immobilised ligand; 0.1 µM).
CC(C)(C)c1nc2c(s1)c1nc(N)ncc1c1ccc(NS(=O)(=O)c3c(F)cccc3F)c(F)c12 gave a remaining activity of 86% (enzyme activity, inhibitor, radiometric; 1 µM).
The remaining activity of COc1cc(Cl)c(C(=O)N[C@@H](CN[C@H]2CC[C@@H](N)CC2)Cc2ccc(C#N)cc2)cc1-c1ccc(CN[C@H](C)c2ccc(C)cc2)o1 is reported as 102% (enzyme activity, inhibitor; 1 µM).
With Cc1ccc(Nc2nccc(N(C)c3ccc4c(C)n(C)nc4c3)n2)cc1S(N)(=O)=O the inhibition was 1% (enzyme activity, inhibitor; 0.3 µM).
CC1(C)NC(=O)c2[nH]c3c(Cl)c(Cl)ccc3c2C1C#N (stereo not drawn) has a ΔTm of -0.6 °C (thermal stability, DSF; 10 µM).
With CC(=O)C1=C(C)N(c2cccc(C(F)(F)F)c2)C(=O)N[C@@H]1c1ccc(C#N)nc1 the remaining binding was 97.5% (cell-free assay, competition with immobilised ligand; 1 µM).
For Cn1c2c(c3ccc(Cl)c(Cl)c31)C(C#N)C1(CCOCC1)NC2=O (stereo not drawn), the ΔTm was -0.4 °C (thermal stability, DSF; 10 µM).
Cc1cc(-n2nc(Cc3cc(F)cc(C(F)(F)F)c3)nc2C)ccc1C(N)=O gave a remaining binding of 100% (cell-free assay, competition with immobilised ligand; 1 µM).
Nc1ncnc2occ(-c3ccc(NC(=O)Nc4cc(C(F)(F)F)ccc4F)cc3)c12 has a remaining signal of 2.1% (cell-free assay, inhibitor; 20 µM).
COc1cc2ncnc(Nc3ccc(Oc4ccccc4)cc3C)c2cc1OC has an inhibition of 1% (enzyme activity, inhibitor; 1 µM).
O=C(Nc1cnn(-c2csc(C(=O)NC3COC3)c2)c1)Nc1ccccc1Cl has a remaining activity of 99.3% (enzyme activity, inhibitor; 5 µM).
Cn1c2c(c3ccc(Cl)c(Cl)c31)C(C#N)C(C)(C)NC2=O (stereo not drawn) has a ΔTm of -0.4 °C (thermal stability, DSF; 10 µM).
The remaining signal of O=C1NC(=O)c2cc(Nc3ccc(F)cc3)c(Nc3ccc(F)cc3)cc21 is reported as 101% (cell-free assay; 0.5 µM).
COc1cccc2c(NCc3ccccc3)nc(-n3c(N)nc4ccccc43)nc12 has an inhibition of 6.2% (target engagement in cells, inhibitor, chemoproteomics; 20 mM).
The remaining binding of O=C(N1CCS(=O)(=O)CC1)N1C[C@H](c2ccc(OC(F)(F)F)cc2)C[C@H](c2nc(C3CC3)no2)C1 is reported as 100% (cell-free assay, competition with immobilised ligand; 1 µM).
O=C(Nc1cnn(-c2csc(C(=O)NC3COC3)c2)c1)Nc1c(F)cccc1Cl has a remaining activity of 96.6% (enzyme activity, inhibitor; 5 µM).
The remaining activity of Cc1cnc(NC2CCOCC2)nc1-n1cnc(C(=O)NC(CN)c2cc(F)cc(Cl)c2)c1 (stereo not drawn) is reported as 103% (enzyme activity, inhibitor, radiometric; 1 µM).
The remaining binding of COc1ccc2cc(OCC3(C(=O)O)CN(C(=O)c4ccc(F)cc4)C3)ccc2c1 is reported as 100% (cell-free assay, competition with immobilised ligand; 1 µM).
Cc1ccc(C(=O)Nc2ccc(CN3CCN(C)CC3)c(C(F)(F)F)c2)cc1C#Cc1cnc2cccnn12 gave a remaining activity of 100% (enzyme activity, inhibitor; 23.5 nM).
The inhibition of CN1CC(Oc2cnc(C#N)cc2-c2ccn3nc(NC(=O)C4CC4)cc3c2)C1 is reported as -5% (enzyme activity, inhibitor; 1 µM).
The remaining binding of C[C@H](c1ccc(F)cc1)N(Cc1cccc(C(=O)O)c1)C(=O)c1cnc2ccccc2c1 is reported as 92% (cell-free assay, competition with immobilised ligand; 1 µM).
CCC1(CC)NC(=O)c2c(c3ccc(Cl)c(Cl)c3n2C)C1C#N (stereo not drawn) has a ΔTm of -0.3 °C (thermal stability, DSF; 10 µM).
Cc1cc(NC(=O)c2cccc3cc(-c4cccc5[nH]nc(N)c45)ccc23)ccc1F has an activity vs control of 104% (enzyme activity, inhibitor; 0.1 µM).
N#CCCc1ccc2c(c1)-c1[nH]c3ccc([N+](=O)[O-])cc3c1CC(=O)N2 has a remaining signal of 30.9% (cell-free assay; 0.5 µM).
Cc1nc(C2CCN(C(=O)c3ccc(OC(F)(F)F)cc3N)CC2)c2ncc(N3CCN(C)CC3)cc2n1 gave a remaining binding of 85% (cell-free assay, competition with immobilised ligand; 1 µM).
CNC(=O)c1cc(Oc2ccc(NC(=O)Nc3ccc(Cl)c(C(F)(F)F)c3)cc2)ccn1 has an inhibition of 3% (enzyme activity, inhibitor; 10 µM).
Cc1c(NC(=O)c2cc(C(N)=O)nc3cc(F)ccc23)c(C(F)(F)F)nn1Cc1ccc(C(C)(C)C)cc1 gave a remaining binding of 95% (cell-free assay, competition with immobilised ligand; 1 µM).
C[C@@H]1CCN(C(=O)CC#N)C[C@@H]1N(C)c1ncnc2[nH]ccc12 has a remaining signal of 95.5% (cell-free assay, inhibitor; 0.5 µM).
